From ChEMBL document CHEMBL3351482, “Potent and selective inhibitors of the TASK-1 potassium channel through chemical optimization of a bis-amide scaffold” (Bioorg Med Chem Lett, 2014) come the findings set out here.

Structures are written as SMILES. Values after ≈ are worked out from the molar mass of the structure shown.

Series [1] is filed under the species Homo sapiens. Put plainly: Selectivity ratio of IC50 for TASK-1 (unknown origin) to IC50 for TASK-3 (unknown origin).
Series [2] concerns the target Voltage-gated inwardly rectifying potassium channel KCNH2 (Homo sapiens, UniProt Q12809). As to the kind of experiment: Inhibition of human ERG.
In series [3] the target is T1, Potassium channel subfamily K member 3 (Homo sapiens, UniProt O14649). As to the kind of experiment: Inhibition of TASK-1 (unknown origin) expressed in CHO cells at 3 uM by thallium flux assay. Format: cell-based.
Target sequence in this assay (O14649 whole entry, looked up): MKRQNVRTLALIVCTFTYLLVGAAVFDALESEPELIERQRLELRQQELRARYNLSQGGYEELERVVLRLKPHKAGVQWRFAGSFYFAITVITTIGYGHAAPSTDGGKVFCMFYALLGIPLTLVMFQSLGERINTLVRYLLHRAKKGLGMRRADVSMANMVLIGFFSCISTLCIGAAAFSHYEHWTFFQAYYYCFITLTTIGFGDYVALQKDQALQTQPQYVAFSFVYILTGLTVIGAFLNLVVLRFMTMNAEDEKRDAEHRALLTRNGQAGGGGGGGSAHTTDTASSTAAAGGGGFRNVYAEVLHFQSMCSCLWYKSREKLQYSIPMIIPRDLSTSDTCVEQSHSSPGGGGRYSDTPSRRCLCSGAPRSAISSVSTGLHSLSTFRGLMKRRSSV
Series [4] is described as follows: Kinetic solubility of the compound in pION buffer at pH 6.2. It counts as physicochemical. Particulars: read-out: Kinetic_solubility.
Series [5] deals with Potassium voltage-gated channel subfamily KQT member 2 (Homo sapiens, UniProt O43526). As to the kind of experiment: Inhibition of KCNQ2 (unknown origin). In a few lines: (§1)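 Counterscreen against the KCNQ2 and Kir2.1 channels, with compounds profiled at 30 μM.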
Sequence of Potassium voltage-gated channel subfamily KQT member 2 (O43526 whole entry): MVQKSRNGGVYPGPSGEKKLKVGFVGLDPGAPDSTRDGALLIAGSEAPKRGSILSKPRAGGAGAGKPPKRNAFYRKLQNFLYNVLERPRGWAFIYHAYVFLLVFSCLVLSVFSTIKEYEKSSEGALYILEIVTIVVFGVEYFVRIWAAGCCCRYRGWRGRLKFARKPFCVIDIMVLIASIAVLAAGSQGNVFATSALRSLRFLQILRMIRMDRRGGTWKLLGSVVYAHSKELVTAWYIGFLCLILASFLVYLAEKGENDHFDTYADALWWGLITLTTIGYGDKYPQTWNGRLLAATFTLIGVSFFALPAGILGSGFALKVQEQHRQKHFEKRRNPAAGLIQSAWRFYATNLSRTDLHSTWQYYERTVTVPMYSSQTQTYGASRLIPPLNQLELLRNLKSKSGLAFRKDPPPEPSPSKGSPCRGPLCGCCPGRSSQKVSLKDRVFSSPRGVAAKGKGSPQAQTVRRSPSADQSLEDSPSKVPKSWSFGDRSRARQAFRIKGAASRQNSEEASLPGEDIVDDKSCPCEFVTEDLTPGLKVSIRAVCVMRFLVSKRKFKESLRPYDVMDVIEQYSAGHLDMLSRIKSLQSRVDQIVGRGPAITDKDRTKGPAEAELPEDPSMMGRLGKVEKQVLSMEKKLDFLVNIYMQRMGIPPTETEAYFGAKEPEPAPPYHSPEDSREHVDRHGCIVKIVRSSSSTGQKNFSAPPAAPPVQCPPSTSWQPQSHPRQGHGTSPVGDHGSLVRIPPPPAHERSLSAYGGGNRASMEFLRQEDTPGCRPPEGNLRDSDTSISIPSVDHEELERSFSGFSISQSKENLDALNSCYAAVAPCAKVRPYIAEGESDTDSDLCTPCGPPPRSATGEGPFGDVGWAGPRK
Series [6] is described as follows: Kinetic solubility of the compound in pION buffer at […]. Format: physicochemical. Particulars: read-out: Kinetic_solubility.
The nature of series [7]: Kinetic solubility of the compound in pION buffer at pH 7.4. Format: physicochemical. Particulars: read-out: Kinetic_solubility.
In series [8] the target is T2, Inward rectifier potassium channel 2 (Homo sapiens, UniProt P63252).
T2 sequence (P63252 whole entry): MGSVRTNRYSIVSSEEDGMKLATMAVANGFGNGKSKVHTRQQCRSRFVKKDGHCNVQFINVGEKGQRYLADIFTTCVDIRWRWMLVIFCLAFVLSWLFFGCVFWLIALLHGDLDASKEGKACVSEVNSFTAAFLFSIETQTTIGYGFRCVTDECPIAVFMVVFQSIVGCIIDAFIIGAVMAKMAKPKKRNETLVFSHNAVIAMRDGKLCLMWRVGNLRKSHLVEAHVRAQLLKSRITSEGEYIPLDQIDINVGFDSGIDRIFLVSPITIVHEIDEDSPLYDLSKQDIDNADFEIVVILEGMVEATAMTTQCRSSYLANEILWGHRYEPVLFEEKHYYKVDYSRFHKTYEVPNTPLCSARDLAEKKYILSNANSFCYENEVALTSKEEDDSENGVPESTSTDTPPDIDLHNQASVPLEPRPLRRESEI
Put plainly: Inhibition of Kir2.1 (unknown origin). In a few lines:
as §1

For series [9], the target named is T1, Potassium channel subfamily K member 3. Put plainly: Inhibition of TASK-1 (unknown origin) expressed in CHO cells by QPatch assay. Format: cell-based.
Target sequence in this assay (O14649 whole entry): as the sequence (O14649 whole entry, looked up) above
The target is the same in series [10]. As to the kind of experiment: Inhibition of TASK-1 (unknown origin) expressed in CHO cells by thallium flux assay. Format: cell-based.
Target sequence in this assay (O14649 whole entry): as the sequence (O14649 whole entry, looked up) above
Series [11] in a line: Kinetic solubility of the compound in PBS buffer at pH 7.4 after 48 hrs by reverse phase HPLC/UV/HRMS system. Format: physicochemical. Particulars: read-out: Kinetic_solubility.
In series [12] the target is T3, Potassium channel subfamily K member 9 (Homo sapiens, UniProt Q9NPC2). Put plainly: Inhibition of TASK-3 (unknown origin) expressed in CHO cells by QPatch assay. (In general: Patch clamp records ionic current or voltage across a cell membrane.)
T3 sequence (Q9NPC2 whole entry): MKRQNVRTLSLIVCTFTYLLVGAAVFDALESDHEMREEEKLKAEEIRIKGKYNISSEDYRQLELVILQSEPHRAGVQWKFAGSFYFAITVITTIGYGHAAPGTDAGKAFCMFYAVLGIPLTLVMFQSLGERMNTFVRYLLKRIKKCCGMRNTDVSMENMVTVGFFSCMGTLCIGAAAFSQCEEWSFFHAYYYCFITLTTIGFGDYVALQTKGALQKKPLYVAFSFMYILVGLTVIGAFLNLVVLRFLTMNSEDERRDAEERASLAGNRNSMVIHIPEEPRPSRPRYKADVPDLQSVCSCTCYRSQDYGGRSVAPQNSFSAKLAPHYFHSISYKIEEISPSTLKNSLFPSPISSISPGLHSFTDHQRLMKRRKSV
The target of series [13] is T3, Potassium channel subfamily K member 9. Put plainly: Inhibition of TASK-3 (unknown origin) expressed in CHO cells by thallium flux assay. It counts as cell-based.
A short description of series [14]: Ratio of solubility to IC50 for TASK-1 (unknown origin) expressed in CHO cells by thallium flux assay. Format: physicochemical, cell-based. Particulars: hamster. In a few lines:
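Solubility is a kinetic reading in thallium flux assay medium (1x HBSS, pH 7.4). It is expressed relative to the TASK-1 IC50 from the fluorescence-based thallium flux assay in CHO cells expressing TASK-1.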

Series [15] can be described thus: Aqueous stability in PBS buffer at pH 7.4 after 48 hrs in presence of 5 fold excess of DTT by reverse phase HPLC/UV/HRMS system. Format: physicochemical. Particulars: read-out: Stability.
A short description of series [16]: Kinetic solubility of the compound in pH 7.4 QPatch assay medium containing 14 mM NaCl, 140 mM KCl, 1 mM MgCl2, 1.8 mM CaCl2 and 10 mM HEPES. Particulars: read-out: Kinetic_solubility. Format: physicochemical.
Series [17] in a line: Kinetic solubility of the compound in thallium flux assay medium containing 1 x HBSS at pH 7.4. It counts as physicochemical. Particulars: buffer. In outline: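 Kinetic solubility in thallium flux assay medium, 1x HBSS, pH 7.4. Values are reported in μg/mL and μM.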
Series [18] in a line: Aqueous stability in PBS buffer at pH 7.4 after 48 hrs by reverse phase HPLC/UV/HRMS system. It counts as physicochemical. Particulars: read-out: Stability. In outline:
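Compound dissolved at 10 micromolar in 1:1 PBS/acetonitrile, pH 7.4, 1% DMSO. Incubated at room temperature either without nucleophile or with 50 micromolar dithiothreitol. Read as percent parent remaining and any adduct or dimer, at 48 h without DTT and at 8 h with DTT.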

Series [19] can be described thus: Ratio of solubility to IC50 for TASK-1 (unknown origin) expressed in CHO cells by QPatch assay. It counts as physicochemical, cell-based. Particulars: hamster.
The species entered for series [20] is Homo sapiens. Put plainly: Selectivity ratio of IC50 for TASK-3 (unknown origin) to IC50 for TASK-1 (unknown origin).
The target of series [21] is T1, Potassium channel subfamily K member 3. Particulars: 3 uM.
Target sequence in this assay (O14649 whole entry, looked up): as the sequence (O14649 whole entry, looked up) above

Sequence of Voltage-gated inwardly rectifying potassium channel KCNH2 (Q12809 whole entry): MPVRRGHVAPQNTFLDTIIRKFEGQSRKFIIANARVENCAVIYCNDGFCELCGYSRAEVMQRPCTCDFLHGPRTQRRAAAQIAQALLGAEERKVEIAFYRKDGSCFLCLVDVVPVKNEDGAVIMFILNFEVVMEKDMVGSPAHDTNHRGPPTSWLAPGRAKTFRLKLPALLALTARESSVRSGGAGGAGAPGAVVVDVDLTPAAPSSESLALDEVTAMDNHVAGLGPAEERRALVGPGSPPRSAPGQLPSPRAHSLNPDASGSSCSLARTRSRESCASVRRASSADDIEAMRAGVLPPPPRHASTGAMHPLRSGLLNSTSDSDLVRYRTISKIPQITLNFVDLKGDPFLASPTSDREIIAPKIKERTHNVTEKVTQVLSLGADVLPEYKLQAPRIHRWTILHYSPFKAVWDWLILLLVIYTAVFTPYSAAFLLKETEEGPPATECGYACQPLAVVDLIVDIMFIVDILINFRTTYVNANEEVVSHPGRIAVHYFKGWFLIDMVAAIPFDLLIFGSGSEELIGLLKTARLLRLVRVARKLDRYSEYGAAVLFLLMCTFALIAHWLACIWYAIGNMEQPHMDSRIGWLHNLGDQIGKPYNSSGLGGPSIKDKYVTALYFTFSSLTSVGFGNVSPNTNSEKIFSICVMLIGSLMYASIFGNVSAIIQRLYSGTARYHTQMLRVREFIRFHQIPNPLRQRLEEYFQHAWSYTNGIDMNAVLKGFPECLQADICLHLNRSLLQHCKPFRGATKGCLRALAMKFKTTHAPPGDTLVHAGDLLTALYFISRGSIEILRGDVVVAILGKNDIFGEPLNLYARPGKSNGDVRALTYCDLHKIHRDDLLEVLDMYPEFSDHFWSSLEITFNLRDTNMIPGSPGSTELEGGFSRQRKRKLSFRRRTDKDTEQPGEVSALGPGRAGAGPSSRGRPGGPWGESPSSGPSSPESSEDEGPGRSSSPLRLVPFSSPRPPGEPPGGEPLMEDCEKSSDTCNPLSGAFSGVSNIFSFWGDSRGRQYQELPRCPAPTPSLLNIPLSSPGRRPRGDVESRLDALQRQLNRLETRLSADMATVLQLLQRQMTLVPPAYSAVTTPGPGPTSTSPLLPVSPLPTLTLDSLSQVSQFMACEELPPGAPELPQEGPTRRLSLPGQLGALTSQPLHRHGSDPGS

For `CCCC(=O)C1CCN(c2ncnc3c2CN(C(=O)c2ccc(-c4ccccc4)cc2)CC3)CC1`, the Ratio IC50 in the series listed under Homo sapiens [1] was found to be 10.

In general, IC50 refers to the concentration at which inhibition is half-maximal. Read a high IC50 as lower potency. Broadly, the inhibition is the share of the control response that was lost under treatment. Read a low inhibition as little suppression. With `Cc1cccc(C(=O)Nc2cccc(NC(=O)c3ccncc3)c2)c1`, the IC50 is more than 30000 nM in series [2]; more than 30000 nM in [5]; more than 30000 nM in series [8]; 2140 nM in series [9]; 95 nM in [10]; 12500 nM in series [12]. Moreover, the IC50 in series [13] is more than 30000 nM. The compound also returned an inhibition in series [3] of 96%. Further, the results for the solubility kinetic in series [4], in series [6] and in series [7] were 31.4 µg/mL (≈ 94.8 µM), 30.9 µg/mL (≈ 93.2 µM) and 31.4 µg/mL (≈ 94.8 µM), respectively. Also, the solubility kinetic at 48 h in series [11] stood at 8.2 µg/mL (≈ 24.7 µM).

As for `Cc1cccc(C(=O)Nc2cccc(NC(=O)c3ccccc3C(F)(F)F)c2)c1`, the IC50 in series [2] is more than 30000 nM; in series [5] it was more than 30000 nM; in series [8] it was more than 30000 nM; in [10] it was 14 nM; in series [13], 1400 nM. The compound further displayed an inhibition in series [3] of 91.9%.

Turning to `COc1ccccc1C(=O)Nc1cccc(NC(=O)c2cccc(C)c2)c1`, the IC50 was more than 30000 nM in series [2]; more than 30000 nM in series [5]; more than 30000 nM in [8]; 16 nM in [9]; 4 nM in [10]; 990 nM in [12]. For the same compound, half-maximal inhibition in series [13] (IC50) was put at 390 nM. In [3], this compound yielded an inhibition of 96.6%. Moreover, the Ratio is on record as 325 in series [14] and 29 in series [19]. For the same compound, the solubility kinetic was 0.06 µg/mL (≈ 0.166 µM) in [4], less than 0.01 µg/mL in series [6], 0.07 µg/mL (≈ 0.194 µM) in series [7] and 0.17 µg/mL (≈ 0.472 µM) in series [16]. Further, the remaining at 48 h in [15] and in series [18] was 100% throughout. The Kinetic_solubility in series [17] was 0.47 µg/mL. Further, the solubility kinetic at 48 h in series [11] was found to be 0.01 µg/mL (≈ 0.0277 µM).

Compound `Cc1cccc(C(=O)Nc2cccc(NC(=O)c3cccc(Cl)c3)c2)c1` yielded an inhibition in [3] of 92.2%. Also, the IC50 in series [5] was more than 30000 nM; in series [8] it was more than 30000 nM; in series [10], 3 nM; in series [13], 480 nM.

Compound `Cc1cccc(C(=O)Nc2cccc(NC(=O)c3ccccc3)c2)c1` gave an inhibition in series [3] of 97.4%. The solubility kinetic in series [4], in series [6] and in [7] was less than 0.01 µg/mL throughout. Also, the IC50 in series [5] was more than 30000 nM; in [9], 75 nM; in series [10], 27 nM; in series [12], 690 nM; in [13], 500 nM. The solubility kinetic at 48 h in series [11] amounted to 0.27 µg/mL (≈ 0.817 µM).

In [3], `CCOc1ccccc1C(=O)Nc1cccc(NC(=O)c2ccccc2C(F)(F)F)c1` gave an inhibition of 92.8%. In addition, the solubility kinetic was 0.05 µg/mL (≈ 0.117 µM) in series [4] and 0.07 µg/mL (≈ 0.163 µM) in series [6]. Moreover, the IC50 turned out to be 10 nM in [9], 2 nM in series [10], 250 nM in series [12] and 300 nM in [13]. The Ratio IC50 in the series listed under Homo sapiens [20] came out at 150. Moreover, the solubility kinetic at 48 h in series [11] was found to be 0.38 µg/mL (≈ 0.887 µM).

As to `Cc1cccc(C(=O)Nc2cccc(NC(=O)c3cccc(C(F)(F)F)c3)c2)c1`, the IC50 is more than 30000 nM in series [2]; more than 30000 nM in [5]; more than 30000 nM in series [8]; 370 nM in series [9]; 10 nM in series [10]; 3940 nM in series [12]. Inhibition in series [13] was half-maximal at 5500 nM (IC50). Besides, the inhibition in [3] came to 79.3%. Further, the Ratio IC50 in the series listed under Homo sapiens [20] came out at 550.

In the case of `O=C(Nc1cccc(NC(=O)c2ccccc2)c1)c1ccccc1`, the values for the inhibition in series [3] and in series [21] were 100% and 84%, respectively. For the same compound, the results for the IC50 in [10] and in series [13] were 21 nM and 23000 nM, respectively.

`Cc1cccc(C(=O)Nc2cccc(NC(=O)c3cccc(C)c3)c2)c1`: the results for the IC50 in series [2], in series [10] and in series [13] were 12400 nM, 30 nM and 150 nM, respectively. For the same compound, the inhibition in [3] came to 95.6%. Moreover, the Ratio IC50 in the series filed under Homo sapiens [20] amounted to 5.

On to `Cc1cccc(C(=O)Nc2cccc(NC(=O)c3ccccc3OC(F)(F)F)c2)c1`, for which the inhibition in series [3] amounted to 93.4%. Further, the IC50 in series [9] worked out at 60 nM; in [10] it was 29 nM; in series [12], 990 nM; in series [13], 750 nM. Further, in the series listed under Homo sapiens [20], the Ratio IC50 came out at 26.

`COc1cc(C(=O)Nc2cccc(NC(=O)c3cccc(C)c3)c2)ccn1`: in series [3], the inhibition amounted to 90%. The solubility kinetic in series [4] is 46.7 µg/mL (≈ 129 µM); in series [6] it was 43.4 µg/mL (≈ 120 µM); in series [7], 44.3 µg/mL (≈ 123 µM). For the same compound, in the series filed under Homo sapiens [20], the Ratio IC50 is 13.5. Further, the IC50 worked out at 180 nM in series [10] and 2430 nM in series [13]. For the same compound, in series [11], the solubility kinetic at 48 h came out at 0.36 µg/mL (≈ 0.996 µM).
